Test results taken from ChEMBL document CHEMBL1777764, “Synthesis and evaluation of 1-(1H-indol-3-yl)ethanamine derivatives as new antibacterial agents” (Bioorg Med Chem, 2011).
In brackets after ≈: the same amount, converted by molar mass.

Legend:
[1] = tested on: HCT-116; assay: Cytotoxicity against human HCT116 cells at 1 uM; format: cell-based; settings: hct-116, 1 µM
[2] = tested on: Staphylococcus aureus; assay: Antibacterial activity against Staphylococcus aureus ATCC 25923 after 18 hrs by broth microdilution method; format: functional; settings: ATCC 25923, 18 h
Outline: (§1)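 MIC by broth microdilution per ISO 20776-1:2006 and CLSI M07-A8. Inoculum 10^6 cfu/ml in Mueller-Hinton broth with compound serially diluted, final concentrations 2 to 128 ug/ml, duplicate rows, no-drug growth control. Incubation 18 h at 37 °C. MIC taken as lowest concentration giving complete inhibition of visible growth. Each compound tested at least twice.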

[3] = tested on: Staphylococcus epidermidis; assay: Antibacterial activity against Staphylococcus epidermidis CIP 103627 after 18 hrs by broth microdilution method; format: functional; settings: CIP 103627, 18 h; outline: as §1
[4] = tested on: Staphylococcus aureus; assay: Antibacterial activity against Staphylococcus aureus ATCC 9144 after 18 hrs by broth microdilution method; format: functional; settings: ATCC 9144, 18 h; outline: as §1
[5] = tested on: Staphylococcus aureus; assay: Antibacterial activity against Staphylococcus aureus ATCC 29213 after 18 hrs by broth microdilution method; format: functional; settings: ATCC 29213, 18 h; outline: as §1
[6] = tested on: MRC5; assay: Cytotoxicity against human MRC5 cells at 10 uM; format: cell-based; settings: mrc5, 10 µM
[7] = tested on: Staphylococcus epidermidis; assay: Antibacterial activity against Staphylococcus epidermidis CIP 81.55 after 18 hrs by broth microdilution method; format: functional; settings: CIP 81.55, 18 h; outline: as §1
[8] = tested on: Staphylococcus aureus; assay: Antibacterial activity against Staphylococcus aureus ATCC 6538 after 18 hrs by broth microdilution method; format: functional; settings: ATCC 6538, 18 h; outline: as §1
[9] = tested on: Staphylococcus aureus; assay: Antibacterial activity against Staphylococcus aureus CIP 103428 after 18 hrs by broth microdilution method; format: functional; settings: CIP 103428, 18 h; outline: as §1
[10] = tested on: KB; assay: Cytotoxicity against human KB cells at 1 uM; format: cell-based
[11] = tested on: Staphylococcus aureus; assay: Antibacterial activity against Staphylococcus aureus CIP 65.6 after 18 hrs by broth microdilution method; format: functional; settings: CIP 65.6, 18 h; outline: as §1
[12] = tested on: Staphylococcus epidermidis; assay: Antibacterial activity against Staphylococcus epidermidis ATCC 12228 after 18 hrs by broth microdilution method; format: functional; settings: ATCC 12228, 18 h; outline: as §1
[13] = tested on: MRC5; assay: Cytotoxicity against human MRC5 cells at 1 uM; format: cell-based; settings: mrc5, 1 µM
[14] = tested on: HCT-116; assay: Cytotoxicity against human HCT116 cells at 10 uM; format: cell-based; settings: hct-116, 10 µM
[15] = tested on: KB; assay: Cytotoxicity against human KB cells at 10 uM; format: cell-based
[16] = tested on: Staphylococcus aureus; assay: Antibacterial activity against methicillin-resistant Staphylococcus aureus ATCC 33592 after 18 hrs by broth microdilution method; format: functional; settings: ATCC 33592, 18 h
Outline: (§2)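 Broth microdilution following ISO 20776-1:2006 and CLSI M07-A8, in Mueller-Hinton broth. Inoculum was 10^6 cfu/ml, with compound serial dilutions spanning 2 to 128 ug/ml and a compound-free growth control well. Plates were incubated 18 h at 37 °C. MIC was the lowest concentration giving complete inhibition of visible growth. Each compound was tested at least twice.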

[17] = tested on: Staphylococcus aureus; assay: Antibacterial activity against vancomycin intermediate Staphylococcus aureus […] after 18 hrs by broth microdilution method; format: functional; outline: as §2
[18] = tested on: Streptococcus pneumoniae; assay: Antibacterial activity against Streptococcus pneumoniae ATCC 6303 after 18 hrs by broth microdilution method; format: functional; settings: ATCC 6303, 18 h
Outline: (§3)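 MIC by broth microdilution per ISO 20776-1:2006 and CLSI M07-A8. Inoculum 10^6 cfu/ml in Mueller-Hinton broth […]. Compound serially diluted, final 2 to 128 ug/ml, duplicate rows, no-drug growth control. Read after 18 h at 37 °C as lowest concentration fully inhibiting visible growth. At least two experiments.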

[19] = tested on: Staphylococcus aureus; assay: Antibacterial activity against methicillin-resistant Staphylococcus aureus CIP 65.25 after 18 hrs by broth microdilution method; format: functional; settings: CIP 65.25, 18 h; outline: as §2
[20] = tested on: Streptococcus pneumoniae; assay: Antibacterial activity against Streptococcus pneumoniae ATCC 49619 after 18 hrs by broth microdilution method; format: functional; settings: ATCC 49619, 18 h; outline: as §3

Structure (SMILES): CC(C)CC(NO)c1c[nH]c2ccccc12 (centres undefined)
- Activity [1]: Non-toxic
- MIC [2]: 64 µg/mL (≈ 293 µM)
- MIC [3]: 32 µg/mL (≈ 147 µM)
- MIC [4]: 64 µg/mL (≈ 293 µM)
- MIC [5]: 64 µg/mL (≈ 293 µM)
- Activity [6]: Non-toxic
- MIC [7]: 32 µg/mL (≈ 147 µM)
- MIC [8]: 64 µg/mL (≈ 293 µM)
- MIC [9]: 64 µg/mL (≈ 293 µM)
- Activity [10]: Non-toxic
- MIC [11]: 64 µg/mL (≈ 293 µM)
- MIC [12]: 32 µg/mL (≈ 147 µM)
- Activity [13]: Non-toxic
- Activity [14]: Non-toxic
- Activity [15]: Non-toxic

Structure (SMILES): CC(C)CC(NO)c1c[nH]c2ccc(Cl)cc12 (centres undefined)
- Activity [1]: Non-toxic
- MIC [2]: 16 µg/mL (≈ 63.3 µM)
- MIC [3]: 32 µg/mL (≈ 127 µM)
- MIC [4]: 16 µg/mL (≈ 63.3 µM)
- MIC [5]: 16 µg/mL (≈ 63.3 µM)
- Activity [6]: Non-toxic
- MIC [7]: 32 µg/mL (≈ 127 µM)
- MIC [8]: 16 µg/mL (≈ 63.3 µM)
- MIC [9]: 16 µg/mL (≈ 63.3 µM)
- Activity [10]: Non-toxic
- MIC [11]: 16 µg/mL (≈ 63.3 µM)
- MIC [12]: 32 µg/mL (≈ 127 µM)
- Activity [13]: Non-toxic
- Activity [14]: Non-toxic
- Activity [15]: Non-toxic

Structure (SMILES): CC(C)(C)OC(=O)NCC(c1c[nH]c2ccc(Cl)cc12)N(O)Cc1ccccc1 (centres undefined)
- Activity [1]: Non-toxic
- MIC [2]: 16 µg/mL (≈ 38.5 µM)
- MIC [16]: 16 µg/mL (≈ 38.5 µM)
- MIC [3]: 16 µg/mL (≈ 38.5 µM)
- MIC [4]: 16 µg/mL (≈ 38.5 µM)
- MIC [17]: 16 µg/mL (≈ 38.5 µM)
- MIC [18]: 64 µg/mL (≈ 154 µM)
- MIC [5]: 16 µg/mL (≈ 38.5 µM)
- MIC [7]: 16 µg/mL (≈ 38.5 µM)
- MIC [8]: 16 µg/mL (≈ 38.5 µM)
- MIC [9]: 16 µg/mL (≈ 38.5 µM)
- Activity [10]: Non-toxic
- MIC [11]: 16 µg/mL (≈ 38.5 µM)
- MIC [19]: 16 µg/mL (≈ 38.5 µM)
- MIC [12]: 16 µg/mL (≈ 38.5 µM)
- Activity [13]: Non-toxic
- MIC [20]: 64 µg/mL (≈ 154 µM)

Structure (SMILES): CC(C)(C)OC(=O)NCC(c1c[nH]c2ccc(I)cc12)N(O)Cc1ccccc1 (centres undefined)
- Activity [1]: Non-toxic
- MIC [2]: 8 µg/mL (≈ 15.8 µM)
- MIC [16]: 8 µg/mL (≈ 15.8 µM)
- MIC [3]: 8 µg/mL (≈ 15.8 µM)
- MIC [4]: 8 µg/mL (≈ 15.8 µM)
- MIC [17]: 8 µg/mL (≈ 15.8 µM)
- MIC [18]: 64 µg/mL (≈ 126 µM)
- MIC [5]: 8 µg/mL (≈ 15.8 µM)
- MIC [7]: 8 µg/mL (≈ 15.8 µM)
- MIC [8]: 8 µg/mL (≈ 15.8 µM)
- MIC [9]: 8 µg/mL (≈ 15.8 µM)
- Activity [10]: Non-toxic
- MIC [11]: 8 µg/mL (≈ 15.8 µM)
- MIC [19]: 8 µg/mL (≈ 15.8 µM)
- MIC [12]: 8 µg/mL (≈ 15.8 µM)
- Activity [13]: Non-toxic
- MIC [20]: 64 µg/mL (≈ 126 µM)

Structure (SMILES): CC(C)CC(NO)c1c[nH]c2ccc(F)cc12 (centres undefined)
- Activity [1]: Non-toxic
- MIC [2]: 32 µg/mL (≈ 135 µM)
- MIC [3]: 32 µg/mL (≈ 135 µM)
- MIC [4]: 32 µg/mL (≈ 135 µM)
- MIC [5]: 32 µg/mL (≈ 135 µM)
- Activity [6]: Non-toxic
- MIC [7]: 32 µg/mL (≈ 135 µM)
- MIC [8]: 32 µg/mL (≈ 135 µM)
- MIC [9]: 32 µg/mL (≈ 135 µM)
- Activity [10]: Non-toxic
- MIC [11]: 32 µg/mL (≈ 135 µM)
- MIC [12]: 32 µg/mL (≈ 135 µM)
- Activity [13]: Non-toxic
- Activity [14]: Non-toxic
- Activity [15]: Non-toxic

Structure (SMILES): CC(NO)c1c[nH]c2ccc(Cl)cc12 (centres undefined)
- Activity [1]: Non-toxic
- MIC [2]: 32 µg/mL (≈ 152 µM)
- MIC [3]: 16 µg/mL (≈ 76 µM)
- MIC [4]: 32 µg/mL (≈ 152 µM)
- MIC [5]: 32 µg/mL (≈ 152 µM)
- Activity [6]: Non-toxic
- MIC [7]: 16 µg/mL (≈ 76 µM)
- MIC [8]: 32 µg/mL (≈ 152 µM)
- MIC [9]: 32 µg/mL (≈ 152 µM)
- Activity [10]: Non-toxic
- MIC [11]: 32 µg/mL (≈ 152 µM)
- MIC [12]: 16 µg/mL (≈ 76 µM)
- Activity [13]: Non-toxic
- Activity [14]: Non-toxic
- Activity [15]: Non-toxic

Structure (SMILES): CC(C)(C)OC(=O)NCC(c1c[nH]c2ccc(Br)cc12)N(O)Cc1ccccc1 (centres undefined)
- Activity [1]: Non-toxic
- MIC [2]: 8 µg/mL (≈ 17.4 µM)
- MIC [16]: 16 µg/mL (≈ 34.8 µM)
- MIC [3]: 16 µg/mL (≈ 34.8 µM)
- MIC [4]: 8 µg/mL (≈ 17.4 µM)
- MIC [17]: 8 µg/mL (≈ 17.4 µM)
- MIC [18]: 128 µg/mL (≈ 278 µM)
- MIC [5]: 8 µg/mL (≈ 17.4 µM)
- Activity [6]: Non-toxic
- MIC [7]: 16 µg/mL (≈ 34.8 µM)
- MIC [8]: 8 µg/mL (≈ 17.4 µM)
- MIC [9]: 8 µg/mL (≈ 17.4 µM)
- Activity [10]: Non-toxic
- MIC [11]: 8 µg/mL (≈ 17.4 µM)
- MIC [19]: 16 µg/mL (≈ 34.8 µM)
- MIC [12]: 16 µg/mL (≈ 34.8 µM)
- Activity [13]: Non-toxic
- MIC [20]: 128 µg/mL (≈ 278 µM)
- Activity [14]: Non-toxic
- Activity [15]: Non-toxic
